# ChEMBL document CHEMBL3244165, “Improved synthesis and in vitro antiviral activities of 5-cyanouridine and 5-cyano-2'-deoxyuridine” (J Med Chem, 1977)
# System: not listed separately
# Test: Dissociation constant, pKa of the compound by spectrophotometric analysis
# Type: physicochemical
# Summary of the method: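 Determined spectrophotometrically in Teorell-Stenhagen buffers.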
row,Structure (SMILES),pKa
1,O=c1[nH]c(=O)n([C@H]2C[C@H](O)[C@@H](CO)O2)cc1I [IDOXURIDINE],8.2
2,N#Cc1cn([C@H]2C[C@H](O)[C@@H](CO)O2)c(=O)[nH]c1=O,6.8

# System: Human alphaherpesvirus 1
# Test: Antiviral activity against Herpes simplex virus 1 infected in primary rabbit kidney cells assessed as inhibition of virus-induced cytopathogenicity
# Type: functional
row,Structure (SMILES),ID50
1,Nc1ncnc2c1ncn2[C@@H]1O[C@H](CO)[C@@H](O)[C@@H]1O [VIDARABINE],1.5 ×10⁻⁵ M
2,O=c1[nH]c(=O)n([C@H]2C[C@H](O)[C@@H](CO)O2)cc1Br [BROXURIDINE],3.2 ×10⁻⁷ M
3,N#Cc1cn([C@@H]2O[C@H](CO)[C@@H](O)[C@H]2O)c(=O)[nH]c1=O,3.7 ×10⁻⁴ M
4,O=c1[nH]c(=O)n([C@H]2C[C@H](O)[C@@H](CO)O2)cc1I [IDOXURIDINE],5.7 ×10⁻⁷ M
5,O=c1[nH]c(=O)n([C@H]2C[C@H](O)[C@@H](CO)O2)cc1Cl [CHLORODEOXYURIDINE],7.6 ×10⁻⁷ M
6,N#Cc1cn([C@H]2C[C@H](O)[C@@H](CO)O2)c(=O)[nH]c1=O,1.6 ×10⁻⁴ M
7,O=c1[nH]c(=O)n([C@H]2C[C@H](O)[C@@H](CO)O2)cc1F [FLOXURIDINE],1.6 ×10⁻⁷ M
8,O=c1[nH]c(=O)n([C@H]2C[C@H](O)[C@@H](CO)O2)cc1C(F)(F)F [TRIFLURIDINE],6.6 ×10⁻⁷ M

# System: Vesicular stomatitis virus
# Test: Antiviral activity against Vesicular stomatitis virus infected in primary rabbit kidney cells assessed as inhibition of virus-induced cytopathogenicity
# Type: functional
row,Structure (SMILES),ID50 [×10⁻⁴ M]
1,N#Cc1cn([C@@H]2O[C@H](CO)[C@@H](O)[C@H]2O)c(=O)[nH]c1=O,>7

# System: Human alphaherpesvirus 1
# Test: Antiviral activity against Herpes simplex virus 1 infected in human skin fibroblasts assessed as inhibition of virus-induced cytopathogenicity
# Type: functional
row,Structure (SMILES),ID50
1,Nc1ncnc2c1ncn2[C@@H]1O[C@H](CO)[C@@H](O)[C@@H]1O [VIDARABINE],3.7 ×10⁻⁵ M
2,O=c1[nH]c(=O)n([C@H]2C[C@H](O)[C@@H](CO)O2)cc1Br [BROXURIDINE],3.2 ×10⁻⁷ M
3,N#Cc1cn([C@@H]2O[C@H](CO)[C@@H](O)[C@H]2O)c(=O)[nH]c1=O,>7 ×10⁻⁴ M
4,O=c1[nH]c(=O)n([C@H]2C[C@H](O)[C@@H](CO)O2)cc1I [IDOXURIDINE],5.7 ×10⁻⁷ M
5,O=c1[nH]c(=O)n([C@H]2C[C@H](O)[C@@H](CO)O2)cc1Cl [CHLORODEOXYURIDINE],7.6 ×10⁻⁷ M
6,N#Cc1cn([C@H]2C[C@H](O)[C@@H](CO)O2)c(=O)[nH]c1=O,>7 ×10⁻⁴ M
7,O=c1[nH]c(=O)n([C@H]2C[C@H](O)[C@@H](CO)O2)cc1F [FLOXURIDINE],4 ×10⁻⁷ M
8,O=c1[nH]c(=O)n([C@H]2C[C@H](O)[C@@H](CO)O2)cc1C(F)(F)F [TRIFLURIDINE],1.3 ×10⁻⁶ M
